Test results reported in ChEMBL document CHEMBL1143250, “Synthesis and bioevaluation of 22-hydroxyacuminatine analogs” (Bioorg Med Chem Lett, 2008).
Converted amounts (≈) assume the structure as drawn. The source made the active and inactive calls. The rule behind the calls is not given here.

How the values were obtained:
[1] = Antiproliferative activity against human MIA PaCa cells after 96 hrs; assay type: functional, cell-based
How it was run: (§1)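 Cytostatic growth-inhibition assay: cells were exposed to compound for 96 h. The IC50 is the concentration giving 50% inhibition of cell growth. Compounds were dissolved in DMSO, and the top concentration was capped by the final DMSO level in the mixture. Compounds showing no inhibition up to the highest concentration tested were scored not active.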

DU-145 [2] = assay: Antiproliferative activity against human DU145 cells at 2 uM after 96 hrs; assay type: functional, cell-based; how it was run: as §1
HT-29 [3] = assay: Antiproliferative activity against human HT29 cells at 2 uM after 96 hrs; assay type: functional, cell-based; how it was run: as §1
DU-145 [4] = assay: Antiproliferative activity against human DU145 cells after 96 hrs; assay type: functional, cell-based; conditions: DU-145, 96 h; how it was run: as §1
HT-29 [5] = assay: Antiproliferative activity against human HT29 cells after 96 hrs; assay type: functional, cell-based; conditions: HT-29, 96 h; how it was run: as §1
PaCa = assay: Antiproliferative activity against human MIA PaCa cells at 2 uM after 96 hrs; assay type: functional, cell-based; how it was run: as §1
P388 = assay: Cytotoxicity against mouse P388 cells; assay type: functional; conditions: read-out: ED50 (the source's name)
KB = assay: Cytotoxicity against human KB cells; assay type: functional; conditions: read-out: ED50 (the source's name)

IC50 (DU-145 [4])	IC50 (HT-29 [5])	SMILES	IC50 [1]	Activity (DU-145 [2])	Activity (HT-29 [3])	Activity (PaCa)	EC50 (P388)	EC50 (KB)
		CCc1c2c(nc3ccc(Cl)cc13)-c1cc3c(C(=O)OC)cccc3c(=O)n1C2	1500 nM	inactive	inactive			
		CCc1c2c(nc3cc4c(cc13)OCCO4)-c1cc3c(C(=O)OC)cccc3c(=O)n1C2	1400 nM	inactive	inactive			
4 nM	12 nM	CCc1c2c(nc3ccc(O)cc13)-c1cc3c(c(=O)n1C2)COC(=O)[C@]3(O)CC [7-ETHYL-10-HYDROXYCAMPTOTHECIN]	6 nM					
1810 nM		CCc1c2c(nc3ccc(OC)cc13)-c1cc3c(CO)cccc3c(=O)n1C2	810 nM		inactive			
		CCc1c2c(nc3ccc(C)cc13)-c1cc3c(C(=O)OC)cccc3c(=O)n1C2	1810 nM	inactive	inactive			
		COC(=O)c1cccc2c(=O)n3c(cc12)-c1nc2ccccc2cc1C3	1010 nM	inactive	inactive			
		COC(=O)c1cccc2c(=O)n3c(cc12)-c1nc2ccc(C)cc2c(CCl)c1C3	1350 nM	inactive	inactive			
		O=c1c2cccc(CO)c2cc2n1Cc1cc3cc(Cl)ccc3nc1-2	1700 nM	inactive	inactive			
		CCc1c2c(nc3ccc(OC)cc13)-c1cc3c(C(=O)OC)cccc3c(=O)n1C2		inactive	inactive	inactive		
1690 nM		CCc1c2c(nc3ccc(Cl)cc13)-c1cc3c(CO)cccc3c(=O)n1C2	810 nM		inactive			
		COC(=O)c1cccc2c(=O)n3c(cc12)-c1nc2ccc(OC)cc2c(C)c1C3	1990 nM	inactive	inactive			
		CCc1c2c(nc3ccc(C)cc13)-c1cc3c(CO)cccc3c(=O)n1C2	1140 nM	inactive	inactive			
		O=c1c2cccc(CO)c2cc2n1Cc1cc3ccccc3nc1-2	1010 nM	inactive	inactive		1.32 µg/mL (≈ 4.2 µM)	0.61 µg/mL (≈ 1.94 µM)
